In series [1] the target is T1, D(2) dopamine receptor (Homo sapiens, UniProt P14416). Nature of the series: Displacement of [3H]methylspiperone from human dopamine D2 receptor expressed in CHO cells. The class given is cell-based.
Series [2] concerns the target D(1B) dopamine receptor (Homo sapiens, UniProt P21918). The series is described as follows: Binding affinity at dopamine D5 receptor.
Series [3] deals with 5-hydroxytryptamine receptor 2A (Homo sapiens, UniProt P28223). The series is described as follows: Binding affinity at 5HT2A receptor.
Series [4] deals with T1, D(2) dopamine receptor. The series is described as follows: Binding affinity at dopamine D2 receptor. In short, it runs like this: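 Membranes from cells stably expressing D2 receptor (4-7 pmol/mg protein; Ltk- cells in one passage, CHO in another), made by hypotonic lysis and 48,000g spin and stored at -80 °C. Incubated with 0.5 nM [3H]methylspiperone for 1 h at room temperature. Nonspecific binding set by 10 µM (-)-sulpiride. Rapid filtration, then scintillation counting. One-site competition fit; Ki is the mean of separate determinations.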

Series [5] addresses T2, D(1A) dopamine receptor (Homo sapiens, UniProt P21728). Nature of the series: Activity at dopamine D1 receptor by cAMP assay. Particulars: for Activity: filed as antagonist. The class given is functional.
For series [6], the target named is T3, Alpha-2A adrenergic receptor (Homo sapiens, UniProt P08913).
T3 sequence (P08913 whole entry): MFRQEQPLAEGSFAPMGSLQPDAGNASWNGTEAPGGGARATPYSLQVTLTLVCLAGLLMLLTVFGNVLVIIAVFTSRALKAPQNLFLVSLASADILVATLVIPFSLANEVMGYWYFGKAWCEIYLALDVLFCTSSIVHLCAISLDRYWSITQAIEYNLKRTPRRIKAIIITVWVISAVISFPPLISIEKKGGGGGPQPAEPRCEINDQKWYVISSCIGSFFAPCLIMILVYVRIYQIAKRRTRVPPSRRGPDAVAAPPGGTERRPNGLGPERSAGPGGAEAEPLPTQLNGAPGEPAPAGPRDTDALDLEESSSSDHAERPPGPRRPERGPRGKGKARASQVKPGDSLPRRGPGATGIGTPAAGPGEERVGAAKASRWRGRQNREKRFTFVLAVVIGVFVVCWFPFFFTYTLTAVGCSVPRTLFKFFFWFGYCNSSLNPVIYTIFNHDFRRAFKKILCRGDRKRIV
The series is described as follows: Binding affinity at adrenergic alpha2A receptor.

Series [7] is described as follows: Tmax in Sprague-Dawley rat plasma at 10 mg/kg, po. Also noted: dose 10 mg/kg, route oral. The class given is ADME, organism-based. In short, it runs like this: (§1)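 Single oral dose of 10 mg/kg to two male Sprague-Dawley rats. Blood drawn at several time points. Plasma levels of individual animals, generally within ±25% of the mean, were used to calculate PK parameters.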

Series [8] can be described thus: AUC in Sprague-Dawley rat plasma at 10 mg/kg, po. The class given is ADME, organism-based. Further details: dose 10 mg/kg, route oral. Put shortly:
as §1

Series [9] addresses T2, D(1A) dopamine receptor. Nature of the series: Displacement of [3H]SCH 23390 from human dopamine D1 receptor expressed in CHO cells. The class given is cell-based. In general terms: Loss of bound radioactivity is the signal in a displacement assay; it reports binding, not function.
Series [10] deals with T4, D(4) dopamine receptor (Homo sapiens, UniProt P21917).
T4 sequence (P21917 whole entry): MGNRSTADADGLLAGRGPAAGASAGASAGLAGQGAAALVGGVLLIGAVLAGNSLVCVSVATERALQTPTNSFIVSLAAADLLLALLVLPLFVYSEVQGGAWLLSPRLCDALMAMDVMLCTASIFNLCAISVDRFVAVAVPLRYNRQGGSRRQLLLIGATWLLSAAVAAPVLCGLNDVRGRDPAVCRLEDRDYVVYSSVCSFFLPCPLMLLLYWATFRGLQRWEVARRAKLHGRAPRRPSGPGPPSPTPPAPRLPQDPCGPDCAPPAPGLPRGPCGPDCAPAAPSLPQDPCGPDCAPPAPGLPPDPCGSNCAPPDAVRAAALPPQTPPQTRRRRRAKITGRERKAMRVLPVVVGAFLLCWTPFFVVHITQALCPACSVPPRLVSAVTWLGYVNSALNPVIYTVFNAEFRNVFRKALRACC
The series is described as follows: Binding affinity at dopamine D4 receptor.

The nature of series [11]: Cmax in Sprague-Dawley rat plasma at 10 mg/kg, po. Also noted: dose 10 mg/kg, route oral. The class given is ADME, organism-based. Put shortly: as §1

Here are results for six molecules from ChEMBL document CHEMBL1146871, “Hydrazides of clozapine: a new class of D1 dopamine receptor subtype selective antagonists” (Bioorg Med Chem Lett, 2006).

T1 sequence (P14416 whole entry): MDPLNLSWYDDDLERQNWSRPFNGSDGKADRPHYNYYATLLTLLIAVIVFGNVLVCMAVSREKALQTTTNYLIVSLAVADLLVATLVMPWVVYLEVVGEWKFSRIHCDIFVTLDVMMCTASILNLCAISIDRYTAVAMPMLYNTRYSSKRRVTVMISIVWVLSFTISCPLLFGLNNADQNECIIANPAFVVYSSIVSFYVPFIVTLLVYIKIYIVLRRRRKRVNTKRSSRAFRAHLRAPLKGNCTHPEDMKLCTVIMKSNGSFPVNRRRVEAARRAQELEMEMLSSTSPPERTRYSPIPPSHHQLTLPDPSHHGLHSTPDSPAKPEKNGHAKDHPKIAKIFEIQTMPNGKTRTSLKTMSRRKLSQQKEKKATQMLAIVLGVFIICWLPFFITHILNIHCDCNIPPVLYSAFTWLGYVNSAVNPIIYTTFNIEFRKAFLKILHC
Sequence of 5-hydroxytryptamine receptor 2A (P28223 whole entry): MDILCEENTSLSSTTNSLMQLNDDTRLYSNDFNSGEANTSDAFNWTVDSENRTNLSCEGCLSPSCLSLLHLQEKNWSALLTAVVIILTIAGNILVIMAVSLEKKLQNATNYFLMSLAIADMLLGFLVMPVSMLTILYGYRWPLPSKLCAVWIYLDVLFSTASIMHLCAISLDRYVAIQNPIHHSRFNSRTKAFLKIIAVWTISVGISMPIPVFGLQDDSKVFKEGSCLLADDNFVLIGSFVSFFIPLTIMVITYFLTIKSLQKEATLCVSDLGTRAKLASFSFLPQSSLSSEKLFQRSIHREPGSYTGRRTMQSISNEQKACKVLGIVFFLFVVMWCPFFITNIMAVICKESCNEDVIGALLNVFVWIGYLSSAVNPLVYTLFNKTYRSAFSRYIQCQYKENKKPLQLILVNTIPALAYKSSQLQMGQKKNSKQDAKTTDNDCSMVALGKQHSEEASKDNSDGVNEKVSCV
Sequence of D(1B) dopamine receptor (P21918 whole entry): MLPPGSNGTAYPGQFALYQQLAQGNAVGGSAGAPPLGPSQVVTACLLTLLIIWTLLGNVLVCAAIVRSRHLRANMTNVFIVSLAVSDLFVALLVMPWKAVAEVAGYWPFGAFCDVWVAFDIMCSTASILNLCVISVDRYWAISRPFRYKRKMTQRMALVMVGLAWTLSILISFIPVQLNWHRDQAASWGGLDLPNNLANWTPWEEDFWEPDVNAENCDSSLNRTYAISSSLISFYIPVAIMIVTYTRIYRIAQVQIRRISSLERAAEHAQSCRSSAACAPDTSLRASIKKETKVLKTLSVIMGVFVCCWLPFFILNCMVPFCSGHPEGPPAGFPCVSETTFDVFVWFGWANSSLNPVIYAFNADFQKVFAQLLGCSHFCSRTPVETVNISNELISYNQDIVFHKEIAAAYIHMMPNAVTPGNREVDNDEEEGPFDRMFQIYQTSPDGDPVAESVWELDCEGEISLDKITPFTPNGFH
T2 sequence (P21728 whole entry): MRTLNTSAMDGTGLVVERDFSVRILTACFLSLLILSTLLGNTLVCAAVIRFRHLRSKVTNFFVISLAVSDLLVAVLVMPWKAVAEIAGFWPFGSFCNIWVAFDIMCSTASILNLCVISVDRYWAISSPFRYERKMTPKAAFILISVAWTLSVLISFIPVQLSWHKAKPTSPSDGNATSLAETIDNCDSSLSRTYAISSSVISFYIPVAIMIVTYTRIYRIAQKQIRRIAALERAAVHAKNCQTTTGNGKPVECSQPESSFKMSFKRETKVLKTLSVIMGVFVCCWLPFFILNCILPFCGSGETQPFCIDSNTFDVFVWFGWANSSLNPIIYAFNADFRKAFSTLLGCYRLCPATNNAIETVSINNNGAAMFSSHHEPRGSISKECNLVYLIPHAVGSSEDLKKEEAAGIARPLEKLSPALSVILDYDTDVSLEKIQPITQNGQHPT

`COc1cccc(OC)c1C(=O)NN1c2ccc(Cl)cc2N=C(N2CCN(C)CC2)c2ccccc21`: the Ki (in general, a measure of affinity in units of concentration, obtained from inhibition or displacement) in series [1] was 340 nM; in [2], 38 nM; in [3] it was 13.8 nM; in series [4] it was 340 nM; in series [6] it was 169 nM; in series [9], 1.6 nM. For the same molecule, the affinity in series [10] corresponds to a Ki of 1810 nM. Also, the Kb in series [5] was found to be 0.7 nM. Moreover, the Activity result in [5] was “Antagonist”. Besides, the Tmax (in general, the time at which the peak concentration occurs) in series [7] turned out to be 0.5 h. Also, in series [8], the AUC – broadly, the area under the concentration-time curve, a measure of exposure – came out at 2670 ng·h/mL. In series [11], the highest level (Cmax) was 802 ng/mL.
With `CN1CCN(C2=Nc3cc(Cl)ccc3N(NC(=O)c3ccccc3Cl)c3ccccc32)CC1`, the Ki in [1] stood at 181 nM; in [2], 73 nM; in series [3], 1 nM; in [4], 181 nM; in [6], 455 nM; in series [9], 4 nM. Besides, the Ki in series [10] worked out at 870 nM. The same molecule came in with a Kb in [5] of 2.8 nM. Moreover, the Activity result in series [5] was “Antagonist”. Further, the Tmax in series [7] was determined as 1 h. For the same molecule, the AUC in [8] turned out to be 2660 ng·h/mL. Also, in series [11], the peak level (Cmax) was 821 ng/mL.
For the molecule `Cc1cccc(N)c1C(=O)NN1c2ccc(Cl)cc2N=C(N2CCN(C)CC2)c2ccccc21`, the Ki in series [1] worked out at 1020 nM; in [2] it was 58 nM; in series [3], 2.9 nM; in series [4] it was 1020 nM; in series [6], 456 nM; in series [9], 3.2 nM. Further, the Ki in [10] amounted to 4850 nM. This molecule also yielded a Kb in series [5] of 6.7 nM. In series [5], the Activity result was “Antagonist”.
Take `CN1CCN(C2=Nc3cc(Cl)ccc3N(NC(=O)c3c(F)cccc3C(F)(F)F)c3ccccc32)CC1`: the inhibition constant (Ki) in series [1] is 383 nM; in series [2] it was 7 nM; in series [3], 1.2 nM; in series [4], 383 nM; in series [6] it was 2000 nM; in [9], 2.5 nM. The molecule further registered a Ki in series [10] of 2000 nM. Also, the Kb in [5] was 2.3 nM. Besides, in series [5], the Activity result is “Antagonist”.
`Cc1cccc(C)c1C(=O)NN1c2ccc(Cl)cc2N=C(N2CCN(C)CC2)c2ccccc21`: the Ki in [1] came to 287 nM; in [2], 31 nM; in series [3], 2.2 nM; in [4] it was 287 nM; in series [6] it was 791 nM; in series [9], 3 nM. The same molecule displayed a Ki in [10] of 1870 nM. The Kb in [5] is 2.8 nM. The Activity result in series [5] is “Antagonist”.
With `CN1CCN(C2=Nc3cc(Cl)ccc3N(NC(=O)c3cccc4ccccc34)c3ccccc32)CC1`, the Ki worked out at 458 nM in series [1]; 105 nM in series [2]; 1 nM in series [3]; 458 nM in series [4]; 882 nM in series [6]; 3.8 nM in [9]. Moreover, in [10], the affinity, expressed as Ki, was 977 nM. Further, in series [5], the Kb is 2 nM. In addition, in [5], the Activity result is “Antagonist”. In addition, the Tmax in series [7] was 1 h. In series [8], this molecule displayed an AUC of 12900 ng·h/mL. The Cmax (in general, the peak of the concentration-time curve) in series [11] is 3570 ng/mL.
